This is an account of results in ChEMBL document CHEMBL5236607, “Membrane-Active Cyclic Amphiphilic Peptides: Broad-Spectrum Antibacterial Activity Alone and in Combination with Antibiotics” (J Med Chem, 2022).

For assay [1], the system named is Staphylococcus aureus. The assay is described as follows: Induction of resistance development in methicillin resistant Staphylococcus aureus ATCC BAA-1556 assessed as increase in MIC by microtiter plate reader assay. Type of assay: functional, organism-based. The gist of the method:
(§1)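 Serial passage resistance assay with 2-fold microdilution MICs in 96-well plates. Each passage takes the well with the highest concentration still permitting growth, adjusts it to 0.5 McFarland, and dilutes it to a final 5 × 10^5 CFU/mL for the next passage. Eighteen passages; MIC recorded at each. Triplicate.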

The test system of assay [2] is Staphylococcus aureus. The assay is described as follows: Induction of resistance development in Staphylococcus aureus ATCC 29213 assessed as increase in MIC by microtiter plate reader assay. Format: functional, organism-based. The gist of the method:
as §1

In assay [3] the test system is Escherichia coli. The assay is described as follows: Induction of resistance development in Escherichia coli ATCC 25922 assessed as increase in MIC by microtiter plate reader assay. Type of assay: functional, organism-based.
Assay [4] concerns Escherichia coli. Briefly: Induction of resistance development in Escherichia coli ATCC BAA-2452 assessed as increase in MIC by microtiter plate reader assay. Format: functional, organism-based. The gist of the method: as §1
Assay [5] is described as follows: Therapeutic index, ratio of HC50 for human RBC to MIC for methicillin resistant Staphylococcus aureus ATCC BAA-1556. The gist of the method:
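Human RBCs washed in PBS pH 7.4 and mixed 1:1 with two-fold peptide dilutions (4% v/v suspension), 2 h at 37 °C. Hemoglobin in supernatant read at 567 nm against PBS (0%) and 1% Triton X-100 (100%). HC50 is the concentration giving 50% hemolysis. Index is HC50 divided by MIC against MRSA.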

Assay [6] has as its system Staphylococcus aureus. Briefly: Antibacterial activity against methicillin resistant Staphylococcus aureus ATCC BAA-1556 after 24 hrs by microbroth dilution method. Format: functional.
Another assay deals with Pseudomonas aeruginosa. The assay is described as follows: Antibacterial activity against Pseudomonas aeruginosa ATCC […] after 24 hrs by microbroth dilution method. Format: functional.
For another assay, the system named is Klebsiella pneumoniae. The assay is described as follows: Antibacterial activity against imipenem resistant Klebsiella pneumoniae ATCC BAA-1705 after 24 hrs by microbroth dilution method. Type of assay: functional.
Assay [7] relates to Escherichia coli. The assay is described as follows: Antibacterial activity against Escherichia coli ATCC 25922 after 24 hrs by microbroth dilution method. Type of assay: functional.

The source made the active and inactive calls. No cut-off for these calls is given here. Bridge positions count the residues as written; N and C are the ends. Square brackets hold non-standard residues; d marks the D form. Peptide text beside a SMILES is read from it. * marks the point of attachment. X1 = CC[C@H](C)CCCCC(=O)*; Dab = NCC[C@H](N)C(=O)O

Take `CC[C@H](C)CCCCC(=O)N[C@@H](CCN)C(=O)N[C@H](C(=O)N[C@@H](CCN)C(=O)N[C@H]1CCNC(=O)[C@H]([C@@H](C)O)NC(=O)[C@H](CCN)NC(=O)[C@H](CCN)NC(=O)[C@H](CC(C)C)NC(=O)[C@@H](Cc2ccccc2)NC(=O)[C@H](CCN)NC1=O)[C@@H](C)O` (X1-[Dab]T[Dab][Dab][Dab][dF]L[Dab][Dab]T; lactam 4-C): the outcome with Staphylococcus aureus [1], in the assay on Staphylococcus aureus [2], in the assay on Escherichia coli [3] and in the assay on Escherichia coli [4] was Active.

As to `O=C(O)c1cn(C2CC2)c2cc(N3CCNCC3)c(F)cc2c1=O`, the outcome in the assay on Staphylococcus aureus [1], with Staphylococcus aureus [2] and with Escherichia coli [4] was Active.

For the compound `N=C(N)NCCC[C@@H]1NC(=O)[C@H](CCCNC(=N)N)NC(=O)[C@H](CCCNC(=N)N)NC(=O)[C@H](CCCNC(=N)N)NC(=O)[C@H](Cc2c[nH]c3ccccc23)NC(=O)[C@H](Cc2c[nH]c3ccccc23)NC(=O)[C@H](Cc2c[nH]c3ccccc23)NC(=O)[C@H](Cc2c[nH]c3ccccc23)NC(=O)[C@H](Cc2c[nH]c3ccccc23)NC(=O)[C@H](Cc2c[nH]c3ccccc23)NC(=O)[C@H](CCCNC(=N)N)NC(=O)[C@H](CCCNC(=N)N)NC(=O)[C@H](CCCNC(=N)N)NC1=O` (cyclo(RRRRRRRWWWWWW)), the TI in assay [5] is 5.31. On the same count and under the same terms, the value for `N=C(N)NCCC[C@@H]1NC(=O)[C@H](CCCNC(=N)N)NC(=O)[C@H](CCCNC(=N)N)NC(=O)[C@H](CCCNC(=N)N)NC(=O)[C@H](Cc2c[nH]c3ccccc23)NC(=O)[C@H](Cc2c[nH]c3ccccc23)NC(=O)[C@H](Cc2c[nH]c3ccccc23)NC(=O)[C@H](Cc2c[nH]c3ccccc23)NC(=O)[C@H](CCCNC(=N)N)NC(=O)[C@H](CCCNC(=N)N)NC(=O)[C@H](CCCNC(=N)N)NC1=O` (cyclo(RRRRRRRWWWW)) was 11.9. As to `N=C(N)NCCC[C@@H]1NC(=O)[C@H](CCCNC(=N)N)NC(=O)[C@H](CCCNC(=N)N)NC(=O)[C@H](Cc2c[nH]c3ccccc23)NC(=O)[C@H](Cc2c[nH]c3ccccc23)NC(=O)[C@H](Cc2c[nH]c3ccccc23)NC(=O)[C@H](Cc2c[nH]c3ccccc23)NC(=O)[C@H](Cc2c[nH]c3ccccc23)NC(=O)[C@H](Cc2c[nH]c3ccccc23)NC(=O)[C@H](CCCNC(=N)N)NC(=O)[C@H](CCCNC(=N)N)NC1=O` (cyclo(RRRRRWWWWWW)), the MIC with Staphylococcus aureus [6], against Pseudomonas aeruginosa, against Klebsiella pneumoniae and in the assay on Escherichia coli [7] was greater than 256 µg/mL in each case. Also, in assay [5], the TI is greater than 0.54. For `N=C(N)NCCC[C@@H]1NC(=O)[C@H](CCCNC(=N)N)NC(=O)[C@H](CCCNC(=N)N)NC(=O)[C@H](Cc2c[nH]c3ccccc23)NC(=O)[C@H](Cc2c[nH]c3ccccc23)NC(=O)[C@H](Cc2c[nH]c3ccccc23)NC(=O)[C@H](Cc2c[nH]c3ccccc23)NC(=O)[C@H](Cc2c[nH]c3ccccc23)NC(=O)[C@H](Cc2c[nH]c3ccccc23)NC(=O)[C@H](Cc2c[nH]c3ccccc23)NC(=O)[C@H](CCCNC(=N)N)NC1=O` (cyclo(RRRRWWWWWWW)), the MIC against Pseudomonas aeruginosa was greater than 256 µg/mL. In assay [5], the TI was found to be 0.23. Regarding `N=C(N)NCCC[C@@H]1NC(=O)[C@H](CCCNC(=N)N)NC(=O)[C@H](Cc2c[nH]c3ccccc23)NC(=O)[C@H](Cc2c[nH]c3ccccc23)NC(=O)[C@H](Cc2c[nH]c3ccccc23)NC1=O` (cyclo(RRWWW)), in assay [5], the TI was 3.75. With `N=C(N)NCCC[C@@H]1NC(=O)[C@H](CCCNC(=N)N)NC(=O)[C@H](Cc2c[nH]c3ccccc23)NC(=O)[C@H](Cc2c[nH]c3ccccc23)NC(=O)[C@H](Cc2c[nH]c3ccccc23)NC(=O)[C@H](Cc2c[nH]c3ccccc23)NC(=O)[C@H](Cc2c[nH]c3ccccc23)NC(=O)[C@H](CCCNC(=N)N)NC1=O` (cyclo(RRRWWWWW)), the TI in [5] was 0.63. Same read-out and setting: for `N=C(N)NCCC[C@@H]1NC(=O)[C@H](CCCNC(=N)N)NC(=O)[C@H](Cc2c[nH]c3ccccc23)NC(=O)[C@H](Cc2c[nH]c3ccccc23)NC(=O)[C@H](Cc2c[nH]c3ccccc23)NC(=O)[C@H](Cc2c[nH]c3ccccc23)NC(=O)[C@H](CCCNC(=N)N)NC1=O` (cyclo(RRRWWWW)) the value was 13.1.

Consider `N=C(N)NCCC[C@@H]1NC(=O)[C@H](CCCNC(=N)N)NC(=O)[C@H](CCCNC(=N)N)NC(=O)[C@H](CCCNC(=N)N)NC(=O)[C@H](Cc2c[nH]c3ccccc23)NC(=O)[C@H](Cc2c[nH]c3ccccc23)NC(=O)[C@H](Cc2c[nH]c3ccccc23)NC(=O)[C@H](Cc2c[nH]c3ccccc23)NC(=O)[C@H](Cc2c[nH]c3ccccc23)NC(=O)[C@H](CCCNC(=N)N)NC(=O)[C@H](CCCNC(=N)N)NC(=O)[C@H](CCCNC(=N)N)NC1=O` (cyclo(RRRRRRRWWWWW)), for which the TI in [5] came to 21.9.

Regarding `N=C(N)NCCC[C@@H]1NC(=O)[C@H](CCCNC(=N)N)NC(=O)[C@H](Cc2c[nH]c3ccccc23)NC(=O)[C@H](Cc2c[nH]c3ccccc23)NC(=O)[C@H](Cc2c[nH]c3ccccc23)NC(=O)[C@H](CCCNC(=N)N)NC1=O` (cyclo(WWWRRR)), the TI in assay [5] worked out at 9.69. On the same count and under the same terms, for `N=C(N)NCCC[C@@H]1NC(=O)[C@H](CCCNC(=N)N)NC(=O)[C@H](Cc2c[nH]c3ccccc23)NC(=O)[C@H](Cc2c[nH]c3ccccc23)NC(=O)[C@H](Cc2c[nH]c3ccccc23)NC(=O)[C@H](Cc2c[nH]c3ccccc23)NC(=O)[C@H](Cc2c[nH]c3ccccc23)NC(=O)[C@H](Cc2c[nH]c3ccccc23)NC(=O)[C@H](CCCNC(=N)N)NC1=O` the value was 1.02; for `N=C(N)NCCC[C@@H]1NC(=O)[C@H](CCCNC(=N)N)NC(=O)[C@H](CCCNC(=N)N)NC(=O)[C@H](Cc2c[nH]c3ccccc23)NC(=O)[C@H](Cc2c[nH]c3ccccc23)NC(=O)[C@H](Cc2c[nH]c3ccccc23)NC(=O)[C@H](Cc2c[nH]c3ccccc23)NC(=O)[C@H](Cc2c[nH]c3ccccc23)NC(=O)[C@H](Cc2c[nH]c3ccccc23)NC(=O)[C@H](CCCNC(=N)N)NC1=O`, 0.59; for `N=C(N)NCCC[C@@H]1NC(=O)[C@H](CCCNC(=N)N)NC(=O)[C@H](CCCNC(=N)N)NC(=O)[C@H](Cc2c[nH]c3ccccc23)NC(=O)[C@H](Cc2c[nH]c3ccccc23)NC(=O)[C@H](Cc2c[nH]c3ccccc23)NC(=O)[C@H](Cc2c[nH]c3ccccc23)NC(=O)[C@H](Cc2c[nH]c3ccccc23)NC(=O)[C@H](CCCNC(=N)N)NC(=O)[C@H](CCCNC(=N)N)NC1=O`, 57.5. Same read-out and setting: for `N=C(N)NCCC[C@@H]1NC(=O)[C@H](CCCNC(=N)N)NC(=O)[C@H](CCCNC(=N)N)NC(=O)[C@H](Cc2c[nH]c3ccccc23)NC(=O)[C@H](Cc2c[nH]c3ccccc23)NC(=O)[C@H](Cc2c[nH]c3ccccc23)NC(=O)[C@H](Cc2c[nH]c3ccccc23)NC(=O)[C@H](CCCNC(=N)N)NC1=O` (cyclo(RRRRWWWW)) the value was 43.8.

In the case of `N=C(N)NCCC[C@@H]1NC(=O)[C@H](CCCNC(=N)N)NC(=O)[C@H](CCCNC(=N)N)NC(=O)[C@H](CCCNC(=N)N)NC(=O)[C@H](Cc2c[nH]c3ccccc23)NC(=O)[C@H](Cc2c[nH]c3ccccc23)NC(=O)[C@H](Cc2c[nH]c3ccccc23)NC(=O)[C@H](Cc2c[nH]c3ccccc23)NC(=O)[C@H](Cc2c[nH]c3ccccc23)NC(=O)[C@H](Cc2c[nH]c3ccccc23)NC(=O)[C@H](CCCNC(=N)N)NC(=O)[C@H](CCCNC(=N)N)NC1=O` (cyclo(RRRRRRWWWWWW)), the TI in [5] amounted to 10.6. On to `N=C(N)NCCC[C@@H]1NC(=O)[C@H](CCCNC(=N)N)NC(=O)[C@H](CCCNC(=N)N)NC(=O)[C@H](Cc2c[nH]c3ccccc23)NC(=O)[C@H](Cc2c[nH]c3ccccc23)NC(=O)[C@H](Cc2c[nH]c3ccccc23)NC(=O)[C@H](Cc2c[nH]c3ccccc23)NC(=O)[C@H](Cc2c[nH]c3ccccc23)NC(=O)[C@H](Cc2c[nH]c3ccccc23)NC(=O)[C@H](Cc2c[nH]c3ccccc23)NC(=O)[C@H](CCCNC(=N)N)NC(=O)[C@H](CCCNC(=N)N)NC1=O` (cyclo(RRRRRWWWWWWW)), for which the MIC with Staphylococcus aureus [6], against Pseudomonas aeruginosa, in the assay with Klebsiella pneumoniae and in the assay with Escherichia coli [7] was greater than 256 µg/mL throughout. For the same compound, the TI in [5] was greater than 0.45. As for `N=C(N)NCCC[C@@H]1NC(=O)[C@H](CCCNC(=N)N)NC(=O)[C@H](CCCNC(=N)N)NC(=O)[C@H](CCCNC(=N)N)NC(=O)[C@H](Cc2c[nH]c3ccccc23)NC(=O)[C@H](Cc2c[nH]c3ccccc23)NC(=O)[C@H](Cc2c[nH]c3ccccc23)NC(=O)[C@H](Cc2c[nH]c3ccccc23)NC(=O)[C@H](Cc2c[nH]c3ccccc23)NC(=O)[C@H](Cc2c[nH]c3ccccc23)NC(=O)[C@H](Cc2c[nH]c3ccccc23)NC(=O)[C@H](CCCNC(=N)N)NC(=O)[C@H](CCCNC(=N)N)NC(=O)[C@H](CCCNC(=N)N)NC1=O` (cyclo(RRRRRRRWWWWWWW)), the TI in [5] is 8.75. Still for that read-out and setting: for `N=C(N)NCCC[C@@H]1NC(=O)[C@H](CCCNC(=N)N)NC(=O)[C@H](Cc2c[nH]c3ccccc23)NC(=O)[C@H](Cc2c[nH]c3ccccc23)NC(=O)[C@H](Cc2c[nH]c3ccccc23)NC(=O)[C@H](Cc2c[nH]c3ccccc23)NC1=O` (cyclo(RRWWWW)) the value was 1.33.
